# Measured values from ChEMBL document CHEMBL2169744, “Discovery and optimization of potent and selective imidazopyridine and imidazopyridazine mTOR inhibitors” (Bioorg Med Chem Lett, 2012).
# Key:
# [1] = Clearance in rat at 1 mg/kg, iv; assay type: ADME, organism-based; parameters: dose 1 mg/kg, route intravenous; conditions: in vivo
# [2] = Inhibition of mTORC1-mediated 4EBP1-phosphorylation in human U87 cells; assay type: cell-based, U-87MG ATCC
# [3] = Inhibition of mTORC2-mediated AKT Ser473-phosphorylation in human U87 cells; assay type: cell-based, U-87MG ATCC; conditions: U-87 MG
# Procedure, shortened: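 Cell assay in U87 cells measuring pAKT (S473), n ≥ 2.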
# [4] = biological target: Phosphatidylinositol 4,5-bisphosphate 3-kinase catalytic subunit alpha isoform (Homo sapiens, UniProt P42336); assay: Inhibition of PI3Kalpha by AlphaScreen assay
# [5] = biological target: Serine/threonine-protein kinase mTOR (Homo sapiens, UniProt P42345); assay: Inhibition of mTOR by LanthaScreen assay
# [6] = Volume of distribution at steady state in rat at 0.5 mg/kg, iv; assay type: ADME, organism-based; parameters: dose 0.5 mg/kg, route intravenous; conditions: in vivo, read-out: Vdss
# [7] = Half life in rat at 0.5 mg/kg, iv; assay type: ADME, organism-based; parameters: dose 0.5 mg/kg, route intravenous; conditions: in vivo
# [8] = Clearance in rat at 0.5 mg/kg, iv; assay type: ADME, organism-based; parameters: dose 0.5 mg/kg, route intravenous; conditions: in vivo
# [9] = Solubility of the compound in simulated intestinal fluid; assay type: physicochemical
# [10] = Plasma protein binding in rat at 5 mg/kg, po; assay type: ADME, organism-based; parameters: dose 5 mg/kg, route oral; conditions: read-out: PPB (converted)
# Rattus norvegicus = species: Rattus norvegicus; assay: Unbound clearance in rat; assay type: ADME, organism-based; conditions: in vivo
# [11] = AUC in rat at 0.5 mg/kg, iv; assay type: ADME, organism-based, Plasma; parameters: dose 0.5 mg/kg, route intravenous; conditions: plasma
# [12] = Oral bioavailability in rat at 5 mg/kg; assay type: ADME, organism-based; conditions: in vivo
# Procedure, shortened: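 Rat oral PK at 5.0 mpk in 1% Tween 80, 2% HPMC, 97% H2O, pH 2.2 (methanesulfonic acid).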
# [13] = Homo sapiens, U-87 MG, read-out: IC50
# Chain of Phosphatidylinositol 4,5-bisphosphate 3-kinase catalytic subunit alpha isoform (P42336 whole entry, canonical isoform): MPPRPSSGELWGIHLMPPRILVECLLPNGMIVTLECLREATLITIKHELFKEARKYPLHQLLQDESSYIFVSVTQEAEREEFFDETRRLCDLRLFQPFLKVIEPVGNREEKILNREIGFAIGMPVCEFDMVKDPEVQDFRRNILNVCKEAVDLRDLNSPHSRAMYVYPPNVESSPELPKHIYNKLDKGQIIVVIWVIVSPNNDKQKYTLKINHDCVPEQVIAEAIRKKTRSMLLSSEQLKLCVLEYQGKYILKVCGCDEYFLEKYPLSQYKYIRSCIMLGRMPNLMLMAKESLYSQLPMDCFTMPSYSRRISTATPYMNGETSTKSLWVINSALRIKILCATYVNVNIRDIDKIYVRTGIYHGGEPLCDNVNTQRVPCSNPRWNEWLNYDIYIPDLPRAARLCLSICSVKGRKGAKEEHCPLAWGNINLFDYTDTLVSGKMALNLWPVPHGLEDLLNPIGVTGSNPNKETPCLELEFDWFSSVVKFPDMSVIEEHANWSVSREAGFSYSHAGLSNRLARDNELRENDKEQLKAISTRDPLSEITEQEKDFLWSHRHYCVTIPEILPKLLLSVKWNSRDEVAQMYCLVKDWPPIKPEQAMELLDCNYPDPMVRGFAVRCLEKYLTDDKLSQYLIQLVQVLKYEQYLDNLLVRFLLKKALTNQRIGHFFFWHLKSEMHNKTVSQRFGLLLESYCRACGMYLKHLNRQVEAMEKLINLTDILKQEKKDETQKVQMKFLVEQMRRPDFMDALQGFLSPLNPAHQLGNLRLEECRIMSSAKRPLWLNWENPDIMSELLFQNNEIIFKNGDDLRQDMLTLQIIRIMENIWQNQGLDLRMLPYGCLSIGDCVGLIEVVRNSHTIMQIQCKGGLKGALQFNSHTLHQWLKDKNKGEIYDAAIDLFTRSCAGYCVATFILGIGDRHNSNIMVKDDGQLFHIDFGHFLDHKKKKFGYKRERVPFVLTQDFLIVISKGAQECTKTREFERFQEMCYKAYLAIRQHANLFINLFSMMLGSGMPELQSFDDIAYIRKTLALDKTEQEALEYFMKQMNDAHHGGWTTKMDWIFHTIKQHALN
Structure (SMILES),clearance [1] [mL/min/kg],"IC50 [2, 13] [nM]",IC50 [3] [nM],IC50 [4] [nM],IC50 [5] [nM],Vd [6] [L/kg],half-life [7] [min],clearance [8] [mL/min/kg],solubility [9] [µg/mL],IC50 ([2]; u-87mg atcc),fraction unbound [10],CL free (Rattus norvegicus) [mL/min/kg],AUC [11] [µM·h],bioavailability [12] [%]
Cc1cc(-c2ccc3nc(Nc4cc[nH]n4)c(-c4nc(C)nc(N)n4)n3c2)on1,33.3,72,7,177,3,–,–,–,–,–,–,–,–,–
Cc1nc(N)nc(-c2c(Nc3cc[nH]n3)nc3ccc(-c4ccncc4)cn23)n1,33.3,326,26,306,6,–,–,–,–,–,–,–,–,–
COc1ncccc1-c1ccc2nc(Nc3ccn[nH]3)c(-c3nc(C)nc(N)n3)n2c1,33.3,510,138,268,39,–,–,–,–,–,–,–,–,–
CC(=O)Nc1cccc(-c2ccc3nc(Nc4cc[nH]n4)c(-c4nc(C)nc(N)n4)n3c2)c1,33.3,115,29,96,–,–,–,–,–,–,–,–,–,–
Cc1nc(N)nc(-c2c(Nc3cc[nH]n3)nc3ccc(-c4cncnc4)cn23)n1,33.3,93,5,85,2,–,–,–,–,–,–,–,–,–
Cc1nc(N)nc(-c2c(Nc3ccn[nH]3)nc3ccc(-c4cnn(C5CC5)c4)cn23)n1,33.3,58,8,144,2,–,–,–,–,–,–,–,–,–
Cc1nccc(-c2c(Nc3ccn[nH]3)nc3cccnn23)n1,–,2170,–,3020,141,0.62,13.8,31.7,14,–,–,–,–,–
Cc1nc(N)nc(-c2c(Nc3ccn[nH]3)nc3ccc(-c4cncn4C)cn23)n1,33.3,276,23,463,5,–,–,–,–,–,–,–,–,–
COc1cnnc(Nc2cc(-c3c(Nc4cc[nH]n4)nc4cccnn34)nc(C)n2)c1,–,85,–,54,3,9.1,70.8,103,175,–,–,–,–,–
Cc1nc(N)nc(-c2c(Nc3cc[nH]n3)nc3ccc(-c4ccccc4C)cn23)n1,33.3,652,54,393,21,–,–,–,–,–,–,–,–,–
Cc1nc(N)nc(-c2c(Nc3cc[nH]n3)nc3ccc(-c4cccnc4C)cn23)n1,33.3,41,10,120,3,–,–,–,–,–,–,–,–,–
Cc1nc(Nc2cccnc2)cc(-c2c(Nc3ccn[nH]3)nc3cccnn23)n1,–,6390,–,1140,147,–,–,–,1,–,–,–,–,–
Cc1nc(N)nc(-c2c(Nc3ccn(C)n3)nc3ccc(-c4cncnc4)cn23)n1,–,–,–,635,76,1,15.6,41.7,1,Not Active,–,–,–,–
CC(=O)Nc1cc(-c2c(Nc3ccn(C)n3)nc3ccccn23)nc(C)n1,–,940,–,4580,67,0.6,39.6,10,–,–,0.056,180,2.3,4
Cc1nc(N)nc(-c2c(Nc3ccn[nH]3)nc3ccc(-c4cccc(F)c4)cn23)n1,33.3,912,73,654,27,–,–,–,–,–,–,–,–,–
Cc1nc(N)nc(-c2c(Nc3cc[nH]n3)nc3ccc(-c4ccccc4F)cn23)n1,33.3,67,64,648,15,–,–,–,–,–,–,–,–,–
CC(=O)Nc1cc(-c2c(Nc3cc[nH]n3)nc3ccccn23)nc(C)n1,–,60,–,112,9,1.2,31.2,38.3,–,–,–,–,0.6,–
Cc1cc(-c2ccc3nc(Nc4cc[nH]n4)c(-c4nc(C)nc(N)n4)n3c2)ccn1,33.3,222,23,239,4,–,–,–,–,–,–,–,–,–
CC(=O)Nc1cc(-c2c(Nc3ccn(C)n3)nc3ccc(-c4cnco4)cn23)nc(C)n1,–,347,–,3170,20,4.1,42,117,–,–,–,–,0.2,3
Cc1nc(N)nc(-c2c(Nc3ccn[nH]3)nc3ccc(-c4cncnc4C)cn23)n1,33.3,57,6,68,3,–,–,–,–,–,–,–,–,–
Cc1nc(N)nc(-c2c(Nc3cc[nH]n3)nc3ccc(-c4cnccc4C)cn23)n1,33.3,49,13,73,2,–,–,–,–,–,–,–,–,–
Cc1nc(N)nc(-c2c(Nc3cc[nH]n3)nc3ccc(-c4cccnc4)cn23)n1,33.3,101,12,119,3,–,–,–,–,–,–,–,–,–
Cc1nc(Nc2cnn(C3CCOC3)c2)cc(-c2c(Nc3ccn[nH]3)nc3cccnn23)n1 (configuration not stated),–,146,–,105,36,3.2,21.6,100,> 200,–,–,–,–,–
Cc1nc(Nc2cccnn2)cc(-c2c(Nc3ccn[nH]3)nc3cccnn23)n1,–,276,–,173,24,–,–,–,–,–,–,–,–,–
CNc1cc(-c2c(Nc3cc[nH]n3)nc3cccnn23)nc(C)n1,–,706,–,1140,63,1.3,15.6,80,7,–,–,–,–,29
CC(=O)Nc1cc(-c2c(Nc3ccn(C)n3)nc3cccnn23)nc(C)n1,–,1230,–,1660,55,0.8,23.4,18.3,–,–,0.033,555,1.3,34
Cc1nc(Nc2cnccn2)cc(-c2c(Nc3ccn[nH]3)nc3cccnn23)n1,–,66,–,122,6,2.5,25.2,96.7,–,–,–,–,–,–
CC(=O)Nc1cc(-c2c(Nc3ccn(C)n3)nc3ccc(-c4cnn(C(C)C)c4)cn23)nc(C)n1,–,694,–,> 125000,16,2.1,258,8.33,–,–,0.004,–,1.8,8
CC(=O)Nc1cc(-c2c(Nc3cc[nH]n3)nc3cccnn23)nc(C)n1,–,45,–,47,3,6.3,49.2,43.3,200,–,0.056,–,0.6,46
